According to ChEMBL document CHEMBL1154759, “Benzo[e]isoindole-1,3-diones as potential inhibitors of glycogen synthase kinase-3 (GSK-3). Synthesis, kinase inhibitory activity, zebrafish phenotype, and modeling of binding mode” (J Med Chem, 2010):
Activity calls are given as the source filed them. The rule behind the calls is not given here.

Experiments:
[1] = target: T1, Glycogen synthase kinase-3 beta (Homo sapiens, UniProt P49841); assay: Inhibition of human recombinant GSK3-beta at 1 uM by ELISA
Method in brief: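 Recombinant human GSK3β (500 ng) with human tau-441 (1 μg) as substrate, in a 20 μL reaction with 10× kinase buffer stock (200 mM Tris-HCl pH 7.4, 100 mM MgCl2, 5 mM DTT) and ATP added from a 100 μM stock. Incubated 30 °C for 45 min. Phospho-tau pS396 measured by immunoassay at A450. Controls were DMSO and no-ATP.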
Target sequence in this assay (P49841 whole entry, looked up): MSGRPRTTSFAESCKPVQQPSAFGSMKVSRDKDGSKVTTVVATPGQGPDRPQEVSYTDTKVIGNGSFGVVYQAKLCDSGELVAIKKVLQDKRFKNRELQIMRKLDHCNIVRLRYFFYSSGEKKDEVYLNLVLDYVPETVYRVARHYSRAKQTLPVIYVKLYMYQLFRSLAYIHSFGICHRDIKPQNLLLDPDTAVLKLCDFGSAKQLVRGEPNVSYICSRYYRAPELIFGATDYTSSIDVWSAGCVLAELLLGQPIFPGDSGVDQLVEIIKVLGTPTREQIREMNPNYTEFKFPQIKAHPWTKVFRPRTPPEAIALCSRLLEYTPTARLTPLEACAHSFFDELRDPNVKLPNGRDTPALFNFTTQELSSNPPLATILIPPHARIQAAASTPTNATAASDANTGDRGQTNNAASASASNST

[2] = target: T1, Glycogen synthase kinase-3 beta; assay: Inhibition of human recombinant GSK3-beta
Method in brief: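 10× kinase buffer stock was 200 mM Tris-HCl pH 7.4, 100 mM MgCl2, 5 mM DTT; ATP added from a 100 μM stock. Incubated 30 °C for 45 min. Tau pS396 read by immunoassay at A450. DMSO and no-ATP controls were run. IC50 taken from activity curves.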
Target sequence in this assay (P49841 whole entry): as the sequence (P49841 whole entry, looked up) above

[3] = target: Cyclin-dependent kinase 4/cyclin D1 (Homo sapiens, UniProt P11802); assay: Inhibition of human CDK4/cyclin D1 by ELISA; type: protein-complex assay
[4] = Toxicity in Zebrafish embryos assessed as induction of eyeless phenotype during gastrulation at 25 uM after 3 days; type: tissue-based, Danio rerio, Embryo; conditions: in vivo, 72 h
Method in brief: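 FLK-1:EGFP transgenic zebrafish embryos, six per well in 200 μL Holtfreter's buffer. Compound added at dome stage and embryos kept in compound solution up to 7 days. Heads examined at 1 and 3 dpf for eye phenotype. LiCl comparison: 0.3 M for 10 min, then buffer.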

[5] = target: Cyclin-dependent kinase 2/cyclin A (Homo sapiens, UniProt P24941); assay: Inhibition of human CDK2/Cyclin A by ELISA; type: protein-complex assay
[6] = target: T1, Glycogen synthase kinase-3 beta; assay: Inhibition of human recombinant GSK3-beta at 1 uM by ATP competitive assay
Method in brief: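 Recombinant human GSK3β (60 ng) with tau-441 (400 ng) in 10× buffer stock (200 mM Tris-HCl pH 7.4, 100 mM MgCl2, 5 mM DTT). Inhibitor at 1 μM final, ATP varied, 20 μL, 30 °C for 45 min. Tau pS396 measured by immunoassay at A450. Activity (% of control) versus [ATP] fitted to a simple competitive-inhibition equation to give apparent Ki.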
Target sequence in this assay (P49841 whole entry): as the sequence (P49841 whole entry, looked up) above

Cyclin-dependent kinase 4/cyclin D1, sequence (P11802 whole entry): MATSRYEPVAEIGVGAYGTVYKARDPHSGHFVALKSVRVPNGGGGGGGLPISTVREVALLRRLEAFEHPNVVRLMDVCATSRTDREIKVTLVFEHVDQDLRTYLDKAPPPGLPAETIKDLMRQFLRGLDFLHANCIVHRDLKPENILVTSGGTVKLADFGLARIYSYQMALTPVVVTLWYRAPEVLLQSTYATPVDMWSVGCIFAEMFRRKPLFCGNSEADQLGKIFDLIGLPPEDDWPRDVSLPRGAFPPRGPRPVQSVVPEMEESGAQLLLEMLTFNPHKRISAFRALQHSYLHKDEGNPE
Cyclin-dependent kinase 4/cyclin D1, sequence (P24385 whole entry, further chain): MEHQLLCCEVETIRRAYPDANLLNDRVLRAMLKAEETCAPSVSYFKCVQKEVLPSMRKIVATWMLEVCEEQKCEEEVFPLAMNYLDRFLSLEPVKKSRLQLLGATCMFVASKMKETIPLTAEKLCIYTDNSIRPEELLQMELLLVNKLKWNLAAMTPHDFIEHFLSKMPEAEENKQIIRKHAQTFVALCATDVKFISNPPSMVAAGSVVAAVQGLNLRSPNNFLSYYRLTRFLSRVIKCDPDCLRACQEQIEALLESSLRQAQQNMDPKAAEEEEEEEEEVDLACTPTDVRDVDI

| Compound | Activity [1] | also measured |
| --- | --- | --- |
| CCc1cc2c(c3cc(OC)c(OC)cc13)C(=O)NC2=O | Active | IC50 [2]: 92 nM; IC50 [3]: 19000 nM; Activity [4]: Not Active |
| COC(=O)c1ccc2c3c(c(C(C)C)cc2c1)C(=O)NC3=O | Active |  |
| COC(=O)c1ccc2c3c(c(CCO)cc2c1)C(=O)NC3=O | Active |  |
| COC(=O)c1ccc2c3c(c(CC(C)OCc4ccccc4)cc2c1)C(=O)NC3=O (stereo not drawn) | Active |  |
| COC(=O)c1ccc2cc(C)c3c(c2c1)C(=O)NC3=O | Active |  |
| Cc1cc2ccc(Cl)cc2c2c1C(=O)NC2=O | Active |  |
| COc1cc2c(C)cc3c(c2cc1OC)C(=O)NC3=O | Active | IC50 [2]: 270 nM; IC50 [5]: 787 nM; IC50 [3]: 16000 nM; Ki [6]: 259 nM; Activity [4]: Active |
| Cn1cc(C2=C(c3ccc(Cl)cc3Cl)C(=O)NC2=O)c2ccccc21 [SB-216763] | Active | IC50 [5]: 269 nM; IC50 [3]: 32000 nM; Activity [4]: Not Active |
| Cc1cc2ccccc2c2c1C(=O)NC2=O | Active |  |
| COC(=O)c1ccc2cc(C(C)C)c3c(c2c1)C(=O)NC3=O | Active |  |
| COC(=O)c1ccc2c3c(c(CCOCc4ccccc4)cc2c1)C(=O)NC3=O | Active |  |
| COc1ccc2cc(C)c3c(c2c1)C(=O)NC3=O | Active |  |

The next lines start with results.

| Activity [1] | Compound | also measured |
| --- | --- | --- |
| Active | COC(=O)c1cccc2c3c(c(C)c(C)c12)C(=O)NC3=O |  |
| Active | COC(=O)c1ccc2cc(CC(C)C)c3c(c2c1)C(=O)NC3=O |  |
| Active | COC(=O)c1ccc2c3c(c(CC(C)C)cc2c1)C(=O)NC3=O |  |
| Active | CCc1cc2ccc(C(=O)OC)cc2c2c1C(=O)NC2=O |  |
| Active | CCc1cc2cc(C(=O)OC)ccc2c2c1C(=O)NC2=O |  |
| Active | CCCc1cc2c(C(=O)OC)cccc2c2c1C(=O)NC2=O |  |
| Active | COC(=O)c1ccc2c3c(c(C)c(C)c2c1)C(=O)NC3=O |  |
| Active | COC(=O)c1cccc2c3c(c(CC(C)C)cc12)C(=O)NC3=O | IC50 [2]: 486 nM; IC50 [3]: 6000 nM |
| Active | COC(=O)c1cccc2c3c(c(C)cc12)C(=O)NC3=O |  |
| Active | COC(=O)c1cccc2c3c(c(C(C)C)cc12)C(=O)NC3=O |  |
| Active | COC(=O)c1ccc2c3c(c(CC(C)O)cc2c1)C(=O)NC3=O (stereo not drawn) |  |
| Active | CCc1cc2c(C(=O)OC)cccc2c2c1C(=O)NC2=O |  |
| Active | CCc1c(C)c2c(c3cc(C(=O)OC)ccc13)C(=O)NC2=O |  |
